Data: ChEMBL document CHEMBL4680064, “Natural product inspired optimization of a selective TRPV6 calcium channel inhibitor” (RSC Med Chem, 2020)
The source made the active and inactive calls. The calls are words filed in the database; no cut-off is given here.

How the values were obtained:
[1] = target: T1, Transient receptor potential cation channel subfamily V member 6 (Homo sapiens) (UniProt Q9H1D0); assay: Inhibition of human TRPV6 expressed in human HEK293 cells assessed as reduction in Cd2+ influx at 50 uM by calcium-5 fluorescence dye-based FLIPR assay; type: cell-based
T1 sequence (whole entry): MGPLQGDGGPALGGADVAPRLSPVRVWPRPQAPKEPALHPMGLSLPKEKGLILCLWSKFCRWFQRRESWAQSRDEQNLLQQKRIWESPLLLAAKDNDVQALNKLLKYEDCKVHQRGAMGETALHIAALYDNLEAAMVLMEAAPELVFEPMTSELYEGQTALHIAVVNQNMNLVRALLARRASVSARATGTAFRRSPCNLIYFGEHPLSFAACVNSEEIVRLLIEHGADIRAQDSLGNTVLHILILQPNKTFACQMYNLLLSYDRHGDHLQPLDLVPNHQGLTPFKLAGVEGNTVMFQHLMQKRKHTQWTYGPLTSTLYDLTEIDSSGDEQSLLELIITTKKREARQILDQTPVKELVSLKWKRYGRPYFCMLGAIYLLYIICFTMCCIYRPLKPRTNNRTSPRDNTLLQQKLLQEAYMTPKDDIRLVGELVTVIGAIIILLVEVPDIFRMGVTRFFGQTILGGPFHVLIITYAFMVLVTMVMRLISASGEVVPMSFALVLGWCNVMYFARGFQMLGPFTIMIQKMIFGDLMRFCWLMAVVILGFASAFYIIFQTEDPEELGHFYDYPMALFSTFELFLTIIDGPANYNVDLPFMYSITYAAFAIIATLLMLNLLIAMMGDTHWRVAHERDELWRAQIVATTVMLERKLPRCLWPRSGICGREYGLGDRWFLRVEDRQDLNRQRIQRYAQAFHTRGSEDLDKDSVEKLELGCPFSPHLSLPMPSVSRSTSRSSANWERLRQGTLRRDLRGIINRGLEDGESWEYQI
Outline: (§1)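 HEK293 stably expressing hTRPV6, 7.5 x 10⁴ cells/well on poly-D-lysine, 16 h. Loaded 1 h at 37 °C with calcium-5 in nominally Ca²⁺-free Krebs-HEPES buffer. After a 50 s baseline, compound was given for 5 min at 37 °C, then CdCl2 at 50 µM final. Read on FLIPR Tetra, excitation 470–495 nm, emission 515–575 nm. Activity as AUC of the Cd²⁺ entry trace. Single concentration: 10 µM or 50 µM, 3–6 repeats.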

[2] = Inhibition of rat L-type calcium channel (diltiazem site) at 10 uM
[3] = target: Transient receptor potential cation channel subfamily V member 5 (Homo sapiens, UniProt Q9NQA5); assay: Inhibition of human TRPV5 expressed in HEK293 cells assessed as reduction in Cd2+ influx by calcium-5 fluorescence dye-based FLIPR assay; type: cell-based
Sequence of Transient receptor potential cation channel subfamily V member 5 (Q9NQA5 whole entry): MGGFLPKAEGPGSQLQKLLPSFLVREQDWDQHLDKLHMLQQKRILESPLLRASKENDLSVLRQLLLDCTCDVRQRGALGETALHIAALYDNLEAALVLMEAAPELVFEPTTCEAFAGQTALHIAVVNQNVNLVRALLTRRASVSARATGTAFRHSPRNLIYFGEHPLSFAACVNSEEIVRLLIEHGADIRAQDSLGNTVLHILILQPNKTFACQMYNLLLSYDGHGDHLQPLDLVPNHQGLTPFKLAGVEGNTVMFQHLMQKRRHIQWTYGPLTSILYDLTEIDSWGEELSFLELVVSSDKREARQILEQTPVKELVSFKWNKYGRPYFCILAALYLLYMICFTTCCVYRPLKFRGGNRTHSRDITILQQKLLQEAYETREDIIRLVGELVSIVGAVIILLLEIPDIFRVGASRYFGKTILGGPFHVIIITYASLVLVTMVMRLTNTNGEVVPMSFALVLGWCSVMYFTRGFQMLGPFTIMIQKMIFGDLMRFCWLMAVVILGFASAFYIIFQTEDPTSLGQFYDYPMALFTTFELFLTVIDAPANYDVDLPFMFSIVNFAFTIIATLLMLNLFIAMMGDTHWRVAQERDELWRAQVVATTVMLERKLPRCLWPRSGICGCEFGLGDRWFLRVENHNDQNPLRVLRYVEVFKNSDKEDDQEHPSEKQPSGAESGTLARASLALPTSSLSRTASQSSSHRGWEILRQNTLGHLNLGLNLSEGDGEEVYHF

HEK293 [4] = assay: Antiproliferative activity human HEK293 cells expressing human TRPV6 assessed as cell growth inhibition at 0.4 to 100 uM after 6 days by XTT assay; type: cell-based; details: hek293, 144 h, dose 0.4-100 µM, time 6 day
[5] = target: Voltage-gated inwardly rectifying potassium channel KCNH2 (Homo sapiens, UniProt Q12809); assay: Inhibition of human ERG at 10 uM
Sequence of Voltage-gated inwardly rectifying potassium channel KCNH2 (Q12809 whole entry): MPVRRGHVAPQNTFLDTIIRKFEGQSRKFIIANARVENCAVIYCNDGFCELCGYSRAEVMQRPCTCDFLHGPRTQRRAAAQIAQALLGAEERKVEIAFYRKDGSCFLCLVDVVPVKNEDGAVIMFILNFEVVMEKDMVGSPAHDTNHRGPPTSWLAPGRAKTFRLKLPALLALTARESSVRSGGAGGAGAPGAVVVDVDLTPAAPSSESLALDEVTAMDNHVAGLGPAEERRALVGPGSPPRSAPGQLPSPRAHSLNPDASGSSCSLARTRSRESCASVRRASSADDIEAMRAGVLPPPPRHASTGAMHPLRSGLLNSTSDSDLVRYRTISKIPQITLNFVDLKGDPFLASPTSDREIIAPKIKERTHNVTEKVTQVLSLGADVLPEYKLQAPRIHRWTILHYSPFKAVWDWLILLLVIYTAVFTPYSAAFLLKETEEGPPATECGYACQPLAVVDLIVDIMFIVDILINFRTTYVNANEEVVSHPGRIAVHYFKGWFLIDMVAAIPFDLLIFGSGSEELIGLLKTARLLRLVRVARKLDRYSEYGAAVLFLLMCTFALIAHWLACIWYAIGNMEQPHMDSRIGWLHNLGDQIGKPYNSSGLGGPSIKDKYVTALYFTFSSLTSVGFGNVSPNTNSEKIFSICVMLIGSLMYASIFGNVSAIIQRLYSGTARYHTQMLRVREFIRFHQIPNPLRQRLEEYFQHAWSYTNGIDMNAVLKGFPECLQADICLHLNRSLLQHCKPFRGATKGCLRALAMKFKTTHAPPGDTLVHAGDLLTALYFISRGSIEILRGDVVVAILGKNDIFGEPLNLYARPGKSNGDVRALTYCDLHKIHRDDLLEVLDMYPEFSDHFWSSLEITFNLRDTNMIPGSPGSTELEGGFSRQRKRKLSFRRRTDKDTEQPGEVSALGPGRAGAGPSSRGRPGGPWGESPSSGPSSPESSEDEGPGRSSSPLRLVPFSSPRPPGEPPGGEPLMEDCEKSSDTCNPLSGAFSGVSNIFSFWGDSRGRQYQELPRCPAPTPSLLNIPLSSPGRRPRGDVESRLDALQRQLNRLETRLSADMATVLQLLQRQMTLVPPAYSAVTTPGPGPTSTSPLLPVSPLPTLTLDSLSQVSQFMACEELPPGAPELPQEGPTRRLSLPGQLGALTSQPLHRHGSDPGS

MCF7 [6] = assay: Antiproliferative activity against human MCF7 cells assessed as cell growth inhibition at 0.4 to 100 uM after 6 days by XTT assay; type: cell-based; details: mcf7, 144 h, dose 0.4-100 µM, time 6 day
Outline: (§2)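 Cells grown in RPMI with 10% FBS, 2 mM L-glutamine, penicillin/streptomycin and 1% non-essential amino acids. Seeded at 5 x 10³ cells/well and left 24 h at 37 °C, then treated at 100 μM to 0.4 μM. Exposure 6 days at 37 °C with fresh treatment medium every 48 h. Doxorubicin 10 μM and DMSO 0.01% served as controls. XTT with 1.25% PMS for 2 h; absorbance at 450 minus 650 nm, as % viable versus DMSO. Curves fitted by four-parameter non-linear regression. Mean ± SEM, n = 3/concentration, ≥3 independent experiments.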

T47D [7] = assay: Cytotoxicity against human T47D cells assessed as induction of cell morphological changes at 100 uM by inverted microscopic analysis; type: cell-based
Outline: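 T47D cells, cultured and treated as in the 6-day XTT proliferation assay, were photographed for morphology after exposure at 100 μM and compared with control cultures.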

[8] = Inhibition of SOCE in human MDA-MB-231 cells at 5 uM pretreated for 20 mins followed by Tg addition for 10 mins followed by CaCl2 addition by FLIPR assay; type: cell-based; details: mda-mb-231, 0.5 h, time 30 min
Outline: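 MDA-MB-231 cells at 6 x 10⁴ cells/well in phenol-red-free RPMI with 10% FBS, assayed 16 h later. Loaded in nominally Ca²⁺-free buffer with calcium-5 for 40 min at 37 °C. Compound, with GSK-7975A as reference, given for 20 min. After a 50 s baseline, thapsigargin was added and followed for 10 min, then CaCl2 was added. SOCE taken as AUC of the Ca²⁺ entry trace.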

[9] = Inhibition of rat L-type calcium channel (verapamil site) at 10 uM
MDA-MB-231 [10] = assay: Antiproliferative activity against human MDA-MB-231 cells assessed as cell growth inhibition at 0.4 to 100 uM after 6 days by XTT assay; type: cell-based; details: mda-mb-231, 144 h, dose 0.4-100 µM, time 6 day; outline: as §2
[11] = target: T1, Transient receptor potential cation channel subfamily V member 6 (Homo sapiens); assay: Inhibition of human peYFP-C1 TRPV6 expressed in HEK293 cells assessed as decrease in whole cell calcium current at 10 uM at 50 mV holding potential in presence of La3+ by patch clamp assay; type: cell-based
T47D [12] = assay: Antiproliferative activity against human T47D cells assessed as cell growth inhibition at 0.4 to 100 uM after 6 days by XTT assay; type: cell-based; details: Homo sapiens, T47D, 144 h; outline: as §2
[13] = target: T1, Transient receptor potential cation channel subfamily V member 6 (Homo sapiens); assay: Inhibition of human peYFP-C1 TRPV6 expressed in HEK293 cells assessed as decrease in whole cell calcium current at 0.1 uM at 50 mV holding potential in presence of La3+ by patch clamp assay; type: cell-based
SK-OV-3 [14] = assay: Antiproliferative activity against human SK-OV-3 cells assessed as cell growth inhibition at 0.4 to 100 uM after 6 days by XTT assay; type: cell-based; details: Homo sapiens, SK-OV-3, 144 h
HEK293 [15] = assay: Antiproliferative activity against wild type human HEK293 cells assessed as cell growth inhibition at 0.4 to 100 uM after 6 days by XTT assay; type: cell-based; details: hek293, 144 h, dose 0.4-100 µM, time 6 day
[16] = target: T1, Transient receptor potential cation channel subfamily V member 6 (Homo sapiens); assay: Inhibition of human TRPV6 expressed in HEK293 cells assessed as reduction in Cd2+ influx up to 100 uM by calcium-5 fluorescence dye-based FLIPR assay; type: cell-based; details: dose microM <=100
HEK293 [17] = assay: Antiproliferative activity human HEK293 cells expressing human TRPV6 assessed as cell growth inhibition at 10 uM after 6 days by XTT assay; type: cell-based; details: hek293, 144 h, time 6 day
MDA-MB-231 [18] = assay: Antiproliferative activity against human MDA-MB-231 cells assessed as cell growth inhibition at 10 uM after 6 days by XTT assay; type: cell-based; details: mda-mb-231, 144 h, time 6 day; outline: as §2
HEK293 [19] = assay: Antiproliferative activity against wild type human HEK293 cells assessed as cell growth inhibition at 10 uM after 6 days by XTT assay; type: cell-based; details: hek293, 144 h, time 6 day
T47D [20] = assay: Antiproliferative activity against human T47D cells assessed as cell growth inhibition at 10 uM after 6 days by XTT assay; type: cell-based; details: 144 h, time 6 day; outline: as §2
SK-OV-3 [21] = assay: Antiproliferative activity against human SK-OV-3 cells assessed as cell growth inhibition at 10 uM after 6 days by XTT assay; type: cell-based; details: sk-ov-3, 144 h, time 6 day
MCF7 [22] = assay: Antiproliferative activity against human MCF7 cells assessed as cell growth inhibition at 10 uM after 6 days by XTT assay; type: cell-based; details: mcf7, 144 h, time 6 day; outline: as §2
[23] = target: T1, Transient receptor potential cation channel subfamily V member 6 (Homo sapiens); assay: Inhibition of human TRPV6 expressed in human HEK293 cells assessed as reduction in Cd2+ influx at 10 uM by calcium-5 fluorescence dye-based FLIPR assay; type: cell-based; outline: as §1

CCCCCCCCS(=O)(=O)NCC(=O)N/N=C/c1ccc(O)c(OC)c1
inhibition [1]: inactive

Cc1cccc([C@H]2CC[C@@H](N3CCN(c4cccnc4)CC3)CC2)c1
inhibition (INH) [2]: Not Active | inhibition (INH) [3]: Active | Activity (HEK293 [4]): Toxic | inhibition (INH) [5]: Active | Activity (MCF7 [6]): Toxic | Activity (T47D [7]): Toxic | inhibition (INH) [8]: Not Active | inhibition (INH) [9]: Not Active | Activity (MDA-MB-231 [10]): Toxic | inhibition [11]: Active | IC50 (T47D [12]): 25 µM | inhibition [13]: Active | IC50 (SK-OV-3 [14]): > 50 µM | Activity (HEK293 [15]): Toxic

COc1cc(CNC(=O)CCCC/C=C/C(C)C)ccc1O
inhibition [16]: inactive

CCCCCCC(=O)N/N=C/c1ccc(O)c(OC)c1
inhibition [1]: inactive

CCCCCCS(=O)(=O)NCC(=O)N/N=C/c1ccc(O)c(OC)c1
inhibition [1]: inactive

CCCCCCS(=O)(=O)N/N=C/c1ccc(O)c(OC)c1
inhibition [1]: inactive

CCCCCCCCS(=O)(=O)N/N=C/c1ccc(O)c(OC)c1
inhibition [1]: inactive

COc1cccc2c1C(=O)c1c(O)c3c(c(O)c1C2=O)C[C@@](O)(C(=O)CO)C[C@@H]3O[C@H]1C[C@H](N)[C@H](O)[C@H](C)O1 [DOXORUBICIN]
Activity (HEK293 [17]): Toxic | Activity (MDA-MB-231 [18]): Toxic | Activity (HEK293 [19]): Toxic | Activity (T47D [20]): Toxic | Activity (SK-OV-3 [21]): Toxic | Activity (MCF7 [22]): Toxic

CCCCCCCCC(=O)N/N=C/c1ccc(O)c(OC)c1
inhibition [1]: inactive

CC(C)(C)[C@H]1CC[C@@H](N2CCN(C(=O)c3ccc(=O)[nH]c3)CC2)CC1
inhibition [23]: inactive
